Results taken from ChEMBL document CHEMBL1136201, “Synthesis and binding selectivity of 7- and 15-decylbenzolactone-V8 for the C1 domains of protein kinase C isozymes” (Bioorg Med Chem Lett, 2003).

Columns and labels:
[1] = molecular target: T1, Protein kinase C epsilon type (Homo sapiens, UniProt Q02156); test: Displacement of [3H]-PDBu from protein kinase C epsilon-C1B domain
T1 sequence (Q02156 whole entry): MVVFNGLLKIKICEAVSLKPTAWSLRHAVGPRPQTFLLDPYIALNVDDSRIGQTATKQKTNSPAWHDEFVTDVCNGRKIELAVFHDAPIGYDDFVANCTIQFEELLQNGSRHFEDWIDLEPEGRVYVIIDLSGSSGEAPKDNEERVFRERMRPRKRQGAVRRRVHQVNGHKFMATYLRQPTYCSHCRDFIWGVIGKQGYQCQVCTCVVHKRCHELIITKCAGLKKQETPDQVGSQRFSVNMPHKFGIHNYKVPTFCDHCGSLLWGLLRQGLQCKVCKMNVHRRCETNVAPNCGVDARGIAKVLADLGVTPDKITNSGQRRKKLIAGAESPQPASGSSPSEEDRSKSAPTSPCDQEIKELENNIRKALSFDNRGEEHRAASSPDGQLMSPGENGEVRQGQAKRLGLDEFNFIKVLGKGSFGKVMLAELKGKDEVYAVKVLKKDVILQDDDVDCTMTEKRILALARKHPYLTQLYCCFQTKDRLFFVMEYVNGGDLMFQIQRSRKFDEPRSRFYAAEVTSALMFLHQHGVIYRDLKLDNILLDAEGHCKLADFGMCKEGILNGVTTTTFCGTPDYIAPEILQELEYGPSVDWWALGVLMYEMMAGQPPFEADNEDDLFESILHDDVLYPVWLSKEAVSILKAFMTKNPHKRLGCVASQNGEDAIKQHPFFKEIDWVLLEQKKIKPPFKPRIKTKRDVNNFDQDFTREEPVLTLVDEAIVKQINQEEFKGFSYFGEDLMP
Summary of the method: (§1)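 Synthetic C1 peptides of about 50 amino acids, used as surrogates for the PKC C1 domains, were incubated with [3H]phorbol 12,13-dibutyrate (PDBu). Competitor was assessed by inhibition of specific [3H]PDBu binding. […] Values are given with standard deviation from at least two separate experiments.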

[2] = molecular target: Protein kinase C theta type (Homo sapiens, UniProt Q04759); test: Displacement of [3H]PDBu from protein kinase C Theta-C1B domain; summary of the method: as §1
[3] = molecular target: T2, Protein kinase C beta type (Homo sapiens, UniProt P05771); test: Displacement of [3H]PDBu from protein kinase C Beta-C1A domain; summary of the method: as §1
[4] = molecular target: T3, Protein kinase C delta type (Homo sapiens, UniProt Q05655); test: Displacement of [3H]PDBu from protein kinase C Delta-C1B domain; summary of the method: as §1
[5] = molecular target: T4, Protein kinase C alpha type (Homo sapiens, UniProt P17252); test: Displacement of [3H]PDBu from protein kinase C Alpha-C1B domain; summary of the method: as §1
[6] = molecular target: T2, Protein kinase C beta type; test: Displacement of [3H]PDBu from protein kinase C Beta-C1B domain; summary of the method: as §1
[7] = molecular target: T5, Protein kinase C eta type (Homo sapiens, UniProt P24723); test: Displacement of [3H]PDBu from protein kinase C eta-C1A domain; summary of the method: as §1
[8] = molecular target: T5, Protein kinase C eta type; test: Displacement of [3H]PDBu from protein kinase C eta-C1B domain; summary of the method: as §1
[9] = molecular target: T4, Protein kinase C alpha type; test: Displacement of [3H]PDBu from protein kinase C Alpha-C1A domain; summary of the method: as §1
[10] = molecular target: T3, Protein kinase C delta type; test: Displacement of [3H]PDBu from protein kinase C Delta-C1A domain; summary of the method: as §1
[11] = molecular target: T1, Protein kinase C epsilon type; test: Displacement of [3H]-PDBu from protein kinase C epsilon-C1A domain; summary of the method: as §1
[12] = molecular target: T6, Protein kinase C gamma type (Homo sapiens, UniProt P05129); test: Displacement of [3H]PDBu from protein kinase C gamma-C1A domain; summary of the method: as §1
[13] = molecular target: T6, Protein kinase C gamma type; test: Displacement of [3H]-PDBu from protein kinase C gamma-C1B domain; summary of the method: as §1

T2 sequence (P05771 whole entry, the tested form may be a part): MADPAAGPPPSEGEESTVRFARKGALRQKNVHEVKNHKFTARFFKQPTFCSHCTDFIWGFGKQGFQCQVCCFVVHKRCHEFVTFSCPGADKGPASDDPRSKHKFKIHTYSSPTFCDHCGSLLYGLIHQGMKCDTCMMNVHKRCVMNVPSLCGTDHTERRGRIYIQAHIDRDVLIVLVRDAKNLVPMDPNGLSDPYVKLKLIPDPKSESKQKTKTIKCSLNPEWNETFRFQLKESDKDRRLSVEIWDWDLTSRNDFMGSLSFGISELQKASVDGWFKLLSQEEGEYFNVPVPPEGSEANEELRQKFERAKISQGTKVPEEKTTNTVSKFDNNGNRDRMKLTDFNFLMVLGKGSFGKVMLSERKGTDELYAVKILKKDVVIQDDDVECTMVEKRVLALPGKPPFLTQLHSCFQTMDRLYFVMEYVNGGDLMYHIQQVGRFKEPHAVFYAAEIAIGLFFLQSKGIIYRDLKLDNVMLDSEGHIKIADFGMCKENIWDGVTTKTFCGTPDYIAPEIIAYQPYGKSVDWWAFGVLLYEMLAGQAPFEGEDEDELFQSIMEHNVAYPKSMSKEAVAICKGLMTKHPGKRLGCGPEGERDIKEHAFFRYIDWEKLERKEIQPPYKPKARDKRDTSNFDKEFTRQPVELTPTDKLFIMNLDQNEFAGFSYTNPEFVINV
T5 sequence (P24723 whole entry, the tested form may be a part): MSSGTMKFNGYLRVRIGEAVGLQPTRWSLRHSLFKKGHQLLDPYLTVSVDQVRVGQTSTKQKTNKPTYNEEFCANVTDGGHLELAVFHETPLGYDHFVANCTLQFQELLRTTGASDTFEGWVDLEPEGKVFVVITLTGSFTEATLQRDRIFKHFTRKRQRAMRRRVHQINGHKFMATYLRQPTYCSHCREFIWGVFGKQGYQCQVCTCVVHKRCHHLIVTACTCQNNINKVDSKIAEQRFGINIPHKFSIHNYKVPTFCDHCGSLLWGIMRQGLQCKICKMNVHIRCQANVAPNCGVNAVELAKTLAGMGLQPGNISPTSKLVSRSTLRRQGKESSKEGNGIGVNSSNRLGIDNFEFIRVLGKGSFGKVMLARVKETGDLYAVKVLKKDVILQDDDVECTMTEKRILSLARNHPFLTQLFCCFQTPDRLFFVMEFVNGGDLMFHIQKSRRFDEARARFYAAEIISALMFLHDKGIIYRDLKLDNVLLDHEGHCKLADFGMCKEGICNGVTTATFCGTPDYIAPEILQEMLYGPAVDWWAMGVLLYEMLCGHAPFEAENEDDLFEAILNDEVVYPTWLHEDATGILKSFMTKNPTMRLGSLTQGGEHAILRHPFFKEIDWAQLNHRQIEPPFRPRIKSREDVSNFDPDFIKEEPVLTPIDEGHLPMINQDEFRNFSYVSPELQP
Chain of Protein kinase C theta type (Q04759 whole entry, the tested form may be a part): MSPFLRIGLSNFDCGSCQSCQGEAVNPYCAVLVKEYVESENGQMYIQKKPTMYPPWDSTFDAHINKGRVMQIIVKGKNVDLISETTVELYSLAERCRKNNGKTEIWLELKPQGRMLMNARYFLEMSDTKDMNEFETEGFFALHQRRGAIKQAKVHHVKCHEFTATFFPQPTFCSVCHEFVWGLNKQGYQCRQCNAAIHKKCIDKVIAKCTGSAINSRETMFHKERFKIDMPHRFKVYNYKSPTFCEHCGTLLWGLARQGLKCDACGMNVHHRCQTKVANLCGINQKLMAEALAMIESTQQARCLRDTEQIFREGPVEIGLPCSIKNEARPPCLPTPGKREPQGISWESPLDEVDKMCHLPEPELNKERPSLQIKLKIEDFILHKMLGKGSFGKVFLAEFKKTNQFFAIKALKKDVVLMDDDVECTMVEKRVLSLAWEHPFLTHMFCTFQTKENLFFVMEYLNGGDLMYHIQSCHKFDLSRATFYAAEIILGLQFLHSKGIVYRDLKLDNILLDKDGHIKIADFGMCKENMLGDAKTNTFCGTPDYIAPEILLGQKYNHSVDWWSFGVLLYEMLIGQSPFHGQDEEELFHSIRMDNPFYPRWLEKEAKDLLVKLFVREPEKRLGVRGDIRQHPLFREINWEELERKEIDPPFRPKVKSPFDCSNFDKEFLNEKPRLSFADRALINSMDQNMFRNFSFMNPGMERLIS
T3 sequence (Q05655 whole entry, the tested form may be a part): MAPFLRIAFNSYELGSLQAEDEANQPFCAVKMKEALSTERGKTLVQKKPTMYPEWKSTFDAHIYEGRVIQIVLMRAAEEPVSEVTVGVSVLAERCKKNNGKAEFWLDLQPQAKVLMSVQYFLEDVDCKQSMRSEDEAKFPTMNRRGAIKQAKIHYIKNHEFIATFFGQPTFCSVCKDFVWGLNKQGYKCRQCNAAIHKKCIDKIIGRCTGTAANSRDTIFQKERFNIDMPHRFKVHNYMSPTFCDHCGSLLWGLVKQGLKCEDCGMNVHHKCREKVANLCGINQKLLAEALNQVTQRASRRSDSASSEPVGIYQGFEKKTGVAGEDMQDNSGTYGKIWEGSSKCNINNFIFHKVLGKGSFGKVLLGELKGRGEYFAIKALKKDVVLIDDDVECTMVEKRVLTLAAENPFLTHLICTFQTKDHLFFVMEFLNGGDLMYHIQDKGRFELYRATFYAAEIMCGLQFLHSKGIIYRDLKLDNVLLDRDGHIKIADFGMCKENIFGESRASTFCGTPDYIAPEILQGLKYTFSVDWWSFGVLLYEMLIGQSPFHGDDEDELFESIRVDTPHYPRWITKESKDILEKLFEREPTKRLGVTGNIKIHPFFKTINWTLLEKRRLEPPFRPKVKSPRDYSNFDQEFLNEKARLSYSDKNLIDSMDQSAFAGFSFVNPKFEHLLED

| SMILES | Ki [1] | Ki [2] | Ki [3] | Ki [4] | Ki [5] | Ki [6] | Ki [7] | Ki [8] | Ki [9] | Ki [10] | Ki [11] | Ki [12] | Ki [13] |
| --- | --- | --- | --- | --- | --- | --- | --- | --- | --- | --- | --- | --- | --- |
| CCCCCCCCCCc1ccc2c(c1)N(C)[C@@H](C(C)C)C(=O)O[C@H](CO)C2 | 83 nM | 62 nM | 1140 nM | 149 nM | 4050 nM | 610 nM | 1590 nM | 37 nM | 412 nM | 6150 nM | 4830 nM | 2360 nM | 675 nM |
| CCCCCCCCCCCN1c2ccccc2C[C@@H](CO)OC(=O)[C@@H]1C(C)C | 411 nM | 358 nM | 4690 nM | 415 nM | > 10000 nM | 2070 nM | 6330 nM | 189 nM | 4580 nM | 30300 nM | 5360 nM | 5750 nM | 2820 nM |
| CCCCCCCCCCc1cccc2c1C[C@@H](CO)OC(=O)[C@H](C(C)C)N2C | 540 nM | 167 nM | 539 nM | 92 nM | > 10000 nM | 2690 nM | 4250 nM | 111 nM | 870 nM | > 10000 nM | 7880 nM | 970 nM | 1720 nM |
